ChEMBL document CHEMBL4196160, “Structure-Guided Design and Procognitive Assessment of a Potent and Selective Phosphodiesterase 2A Inhibitor” (ACS Med Chem Lett, 2018)
The source made the active and inactive calls. The rule behind the calls is not given here.

Assays:
[1] = Inhibition of rhesus monkey brain PDE2A3 expressed in human AD293 cells using FAM-labeled cAMP/cGMP as substrate incubated for 60 mins measured after 1 hr by IMAP based fluorescence polarization assay
[2] = tested on: P-gp; assay: Substrate activity at rat P-gp assessed as efflux ratio; type: ADME; conditions: not told
[3] = tested on: P-gp; assay: Substrate activity at human P-gp assessed as efflux ratio; type: ADME; conditions: not told
[4] = tested on: Rhesus monkey; assay: Reversal of scopolamine-induced cognitive impairment in rhesus monkey assessed increase in novel object retrieval at 0.3 mg/kg by novel object recognition test; type: functional, organism-based; conditions: Macaca mulatta
Procedure, shortened: (§1)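 Rhesus monkeys impaired with scopolamine performed an object retrieval task. A food item was placed deep inside a clear box whose single open side was out of direct view. Each attempt was scored correct if the food was retrieved without touching a closed side. Read-out was percentage correct versus scopolamine alone, with donepezil as positive control.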

[5] = tested on: Rattus norvegicus; assay: Reversal of scopolamine-induced cognitive impairment in Wistar Hannover rat assessed as improvement in episodic memory at 1.8 mg/kg, ip administered 30 mins prior to testing by novel object recognition test; type: functional, organism-based
Procedure, shortened: (§2)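 Rats given vehicle or scopolamine, then exposed to two identical objects; one hour later exposed to one familiar and one novel object. Recognition memory scored as time spent exploring the novel versus the familiar object. Donepezil served as positive control.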

[6] = Half life in rat; type: ADME, organism-based; conditions: in vivo
[7] = Volume of distribution at steady state in rhesus monkey; type: ADME, organism-based, Macaca mulatta; conditions: in vivo, read-out: Vdss
[8] = Selectivity ratio of IC50 for human GST-tagged PDE1A expressed in insect cells to IC50 for rhesus monkey brain PDE2A3 expressed in human AD293 cells
[9] = Selectivity ratio of IC50 for human GST-tagged PDE10A2 expressed in insect cells to IC50 for rhesus monkey brain PDE2A3 expressed in human AD293 cells
[10] = tested on: Rattus norvegicus; assay: Increase in cGMP levels in rat brain cytosolic fraction of cortical tissue at 3 to 30 mg/kg, po measured after 30 mins by ELISA; type: functional, organism-based
Procedure, shortened: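 Rats dosed orally at 3, 10 or 30 mg/kg; brain tissue harvested 30 min after dosing and frozen; cortical cGMP measured and compared with controls.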

[11] = tested on: Rhesus monkey; assay: Reversal of scopolamine-induced cognitive impairment in rhesus monkey assessed increase in novel object retrieval at 1 mg/kg administered orally 4 hrs prior to testing by novel object recognition test; type: functional, organism-based; conditions: Macaca mulatta; procedure, shortened: as §1
[12] = Selectivity ratio of IC50 for human GST-tagged PDE9A2 expressed in insect cells to IC50 for rhesus monkey brain PDE2A3 expressed in human AD293 cells
[13] = Selectivity ratio of IC50 for human GST-tagged PDE2A1 expressed in insect cells to IC50 for rhesus monkey brain PDE2A3 expressed in human AD293 cells
[14] = Selectivity ratio of IC50 for human GST-tagged PDE4A1A expressed in insect cells to IC50 for rhesus monkey brain PDE2A3 expressed in human AD293 cells
[15] = Protein binding in rhesus monkey plasma; type: ADME, cell-free, Macaca mulatta; conditions: read-out: PPB (converted)
[16] = Selectivity ratio of IC50 for human GST-tagged PDE11A4 expressed in insect cells to IC50 for rhesus monkey brain PDE2A3 expressed in human AD293 cells
[17] = Lipophilicity, log D of the compound by HPLC method; type: physicochemical
[18] = Clearance in rat; type: ADME, organism-based; conditions: in vivo
[19] = tested on: Rattus norvegicus; assay: Reversal of scopolamine-induced cognitive impairment in Wistar Hannover rat assessed as improvement in episodic memory at 0.1 to 1 mg/kg, po administered 30 mins prior to testing by novel object recognition test; type: functional, organism-based; procedure, shortened: as §2
[20] = Selectivity ratio of IC50 for human GST-tagged PDE3A expressed in insect cells to IC50 for rhesus monkey brain PDE2A3 expressed in human AD293 cells
[21] = tested on: P-gp; assay: Substrate activity at P-gp (unknown origin) assessed as apparent permeability; type: ADME; conditions: human, not told
[22] = Selectivity ratio of IC50 for human GST-tagged PDE7A expressed in insect cells to IC50 for rhesus monkey brain PDE2A3 expressed in human AD293 cells
[23] = Protein binding in rat plasma; type: ADME, cell-free; conditions: read-out: PPB (converted)
[24] = Inhibition of CYP450 (unknown origin); type: ADME, Homo sapiens
[25] = Clearance in rhesus monkey; type: ADME, organism-based, Macaca mulatta; conditions: in vivo
[26] = Oral bioavailability in rhesus monkey; type: ADME, organism-based, Macaca mulatta; conditions: in vivo
[27] = Selectivity ratio of IC50 for human GST-tagged PDE6C expressed in insect cells to IC50 for rhesus monkey brain PDE2A3 expressed in human AD293 cells
[28] = Volume of distribution at steady state in rat; type: ADME, organism-based; conditions: in vivo, read-out: Vdss
[29] = Selectivity ratio of IC50 for human GST-tagged PDE8A1 expressed in insect cells to IC50 for rhesus monkey brain PDE2A3 expressed in human AD293 cells
[30] = Half life in rhesus monkey; type: ADME, organism-based, Macaca mulatta; conditions: in vivo
[31] = Intrinsic clearance in human liver microsomes; type: ADME, microsome; conditions: read-out: CLH
[32] = tested on: Rhesus monkey; assay: Reversal of scopolamine-induced cognitive impairment in rhesus monkey assessed increase in novel object retrieval administered orally 4 hrs prior to testing by novel object recognition test; type: functional, organism-based; conditions: Macaca mulatta; procedure, shortened: as §1
[33] = Oral bioavailability in rat; type: ADME, organism-based; conditions: in vivo
[34] = Selectivity ratio of IC50 for human GST-tagged PDE5A1 expressed in insect cells to IC50 for rhesus monkey brain PDE2A3 expressed in human AD293 cells

## Cc1nc2c(c(CO)nn2[C@H](C)c2ccc(C(F)(F)F)cc2)c(=O)[nH]1
[1]
  IC50: 216 nM

## COc1ccc(Cc2nc3c(c(CO)nn3[C@@H](C)c3ccc(C(F)(F)F)cc3)c(=O)[nH]2)cc1OC
[1]
  IC50: 0.89 nM
[2]
  efflux ratio: 35
[3]
  efflux ratio: 11

## COc1cc2c(cc1OC)C(=O)C(CC1CCN(Cc3ccccc3)CC1)C2 (stereo not given)
[4]
  Activity: Active
[5]
  Activity: Active

## Cc1nc2c(c(CO)nn2[C@@H](C)c2ccc(C(F)(F)F)cc2)c(=O)[nH]1
[6]
  half-life: 2.9 h
[7]
  Vd: 0.88 L/kg
[8]
  Ratio IC50: > 500
[9]
  Ratio IC50: > 500
[10]
  Activity: Active
[11]
  Activity: inactive
[1]
  IC50: 2 nM
[12]
  Ratio IC50: 315
[13]
  Ratio IC50: > 500
[14]
  Ratio IC50: > 500
[2]
  efflux ratio: 3
[15]
  fraction unbound: 0.1
[16]
  Ratio IC50: > 500
[17]
  logD: 2.2 to 2.7
[18]
  clearance: 5.6 mL/min/kg
[19]
  Activity: Active
[20]
  Ratio IC50: > 500
[21]
  Papp: 37 ×10⁻⁶ cm/s
[22]
  Ratio IC50: > 500
[23]
  fraction unbound: 0.15
[24]
  IC50: > 50000 nM
[25]
  clearance: 2 mL/min/kg
[3]
  efflux ratio: 1
[26]
  bioavailability: 100%
[27]
  Ratio IC50: > 500
[28]
  Vd: 1.4 L/kg
[29]
  Ratio IC50: > 500
[30]
  half-life: 5.2 h
[31]
  CLint scaled: < 6.2 mL/min/kg
[32]
  Activity: Dose-dependent effect
[33]
  bioavailability: 84%
[34]
  Ratio IC50: > 500

## Cc1nc2c(c(CO)nn2[C@@H](C)c2ccc(C(F)(F)F)c(F)c2)c(=O)[nH]1
[1]
  IC50: 1.3 nM
[12]
  Ratio IC50: 950

## C[C@@H](c1ccc(C(F)(F)F)cc1)n1nc(CF)c2c(=O)[nH]c(O)nc21
[1]
  IC50: 2 nM

## C[C@@H](c1ccc(C(F)(F)F)cc1)n1nc(CC(F)(F)F)c2c(=O)[nH]c(O)nc21
[8]
  Ratio IC50: > 12000
[9]
  Ratio IC50: > 12000
[1]
  IC50: 0.96 nM
[12]
  Ratio IC50: > 12000
[13]
  Ratio IC50: > 12000
[14]
  Ratio IC50: > 12000
[2]
  efflux ratio: 19
[16]
  Ratio IC50: > 12000
[17]
  logD: 1.8
[20]
  Ratio IC50: > 12000
[22]
  Ratio IC50: > 12000
[3]
  efflux ratio: 4.8
[27]
  Ratio IC50: > 12000
[29]
  Ratio IC50: > 12000
[34]
  Ratio IC50: > 12000

## Cc1nc2c(c(CO)nn2[C@H](c2ccc(C(F)(F)F)cc2)C(C)(C)C)c(=O)[nH]1
[1]
  IC50: 9 nM

## Cc1nc2c(c(C)nn2[C@@H](C)c2ccc(C(F)(F)F)cc2)c(=O)[nH]1
[8]
  Ratio IC50: 0 to 100
[9]
  Ratio IC50: 101 to 500
[1]
  IC50: 23 nM
[12]
  Ratio IC50: 4
[14]
  Ratio IC50: 101 to 500
[16]
  Ratio IC50: 101 to 500
[17]
  logD: 2.7
[20]
  Ratio IC50: 0 to 100
[22]
  Ratio IC50: > 500
[27]
  Ratio IC50: > 500
[29]
  Ratio IC50: > 500
[34]
  Ratio IC50: 101 to 500

## C[C@@H](c1ccc(C(F)(F)F)cc1)n1nc(CO)c2c(=O)[nH]c(O)nc21
[8]
  Ratio IC50: > 1000
[9]
  Ratio IC50: > 1000
[1]
  IC50: 14 nM
[12]
  Ratio IC50: 1190
[13]
  Ratio IC50: > 1000
[14]
  Ratio IC50: > 1000
[2]
  efflux ratio: 0.38
[16]
  Ratio IC50: > 1000
[17]
  logD: 1.1
[20]
  Ratio IC50: > 1000
[21]
  Papp: 41 ×10⁻⁶ cm/s
[22]
  Ratio IC50: > 1000
[3]
  efflux ratio: 0.32
[27]
  Ratio IC50: > 1000
[29]
  Ratio IC50: > 1000
[34]
  Ratio IC50: > 1000
